Sampled rows, rich in hits. Any-hit rate of the full collection: about 2.9%.
Runt-CBFb FRET = inhibitors of RUNX1 Runt–CBFb binding, primary screen, biochemical, FRET, Cerulean-Runt, Venus-CBFb, uHTS | 0.46% of 220,000 active | AID 1496, 2009 | inhibition, % at 20 µM | Cerulean-Runt/Venus-CBFb FRET ratio 530/480, 1 h;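 active means inhibition over about 50% at 20 µM in the single-dose screen, limit read from the data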;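 further: 0% = DMSO wells and 100% = excess unlabeled CBFb competitor control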
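Doses: 20 µM compound in 1% DMSO | Material: Cerulean-labeled Runt domain protein | Amount: Each fluorescent fusion protein 100 nM | Schedule: Two 1 h room-temperature incubations shielded from light | Measured by: FRET fluorescence | Evaluation: Loss of energy transfer signal | Controls: Unlabeled CBFb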
Runt-SMMHC FRET = inhibitors of RUNX1 Runt–CBFb-SMMHC binding, primary screen, biochemical, FRET, Cerulean-Runt, Venus-CBFb-SMMHC, uHTS. Runt-related transcription factor 1 (Homo sapiens) + Core-binding factor subunit beta …. Cerulean-Runt/Venus-CBFb-SMMHC FRET ratio 530/480, 1 h. inhibition, % at 20 µM. 0.74% of 220,000 active. AID 1434, 2008;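 active means mean inhibition across duplicate retests at 20 µM reaching about 50%, limit read from the data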;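 further: 0% = DMSO wells and 100% = wells with excess untagged CBFb-SMMHC; inhibitors lower the FRET ratio by blocking Runt binding to CBFb-SMMHC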
RanGTP-Impb inh = inhibitors of RanGTP-importin-beta interaction, primary screen, biochemical, FRET, CFP-Ran, YFP-importin-beta, homogeneous; cell-free CFP-Ran/YFP-importin-beta FRET ratio; Ran GTPase (GTP-bound) - importin-beta complex; AID 2216, 2009; inhibition, % (test concentration not listed); 1.1% of 300,000 active;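 active means more than half of the replicate wells show a fall in the fluorescence ratio signal beyond about 16%, limit read from the data, passing the limit was not always enough; inconclusive means exactly half of the replicate wells pass the set limit; inactive means fewer than half of replicates pass the limit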;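 further: 0% = DMSO wells and 100% = Ran loaded with GDP instead of GTP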
Hck Nef HTS = inhibitors of Nef-activated human Hck kinase, primary screen, biochemical, Z-Lyte FRET, 384-well, Hck-YEEI; AID 463187, 2010; 0.68% of 220,000 active; inhibition, % at 20 µM; Tyrosine-protein kinase HCK (Homo sapiens), P08631; Recombinant Hck-YEEI plus Nef, Z-Lyte FRET kinase assay;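 active means Hck-Nef kinase inhibition above about 50%, limit read from the data; inactive means inhibition below that limit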;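 further: 0% = DMSO with Hck plus Nef and 100% = Hck alone without Nef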
Target sequence (P08631 whole entry, looked up): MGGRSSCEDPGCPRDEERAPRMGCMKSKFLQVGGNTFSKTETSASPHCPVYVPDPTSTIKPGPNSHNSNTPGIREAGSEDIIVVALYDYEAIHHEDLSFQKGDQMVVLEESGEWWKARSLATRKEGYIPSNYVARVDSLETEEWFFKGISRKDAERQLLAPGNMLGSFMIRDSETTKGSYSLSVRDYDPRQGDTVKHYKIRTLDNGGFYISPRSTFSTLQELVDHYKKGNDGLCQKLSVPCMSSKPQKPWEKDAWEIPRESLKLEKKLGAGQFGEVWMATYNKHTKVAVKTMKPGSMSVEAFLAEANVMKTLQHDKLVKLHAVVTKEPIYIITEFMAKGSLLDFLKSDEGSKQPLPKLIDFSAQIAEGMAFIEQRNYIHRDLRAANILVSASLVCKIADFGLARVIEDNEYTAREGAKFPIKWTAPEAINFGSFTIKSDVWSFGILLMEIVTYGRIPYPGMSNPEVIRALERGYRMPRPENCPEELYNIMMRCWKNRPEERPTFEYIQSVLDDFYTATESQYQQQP
M18AAP inhibitor = PfM18AAP inhibitors, malaria aminopeptidase, primary screen, biochemical, QFRET, recombinant enzyme. H-Glu-NHMec fluorogenic cleavage. inhibition, % at 7.35 µM. 1.2% of 290,000 active;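 active means inhibition above the campaign mean inhibition over all tested compounds plus 3 SD, cut at about 28% in these data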;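 further: 0% = plate median of test compound wells and 100% = 2 mM ZnCl2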
RBBP9 inhibitor = human RBBP9 inhibitors, primary screen, biochemical, fluorescence polarization, FP-Rh probe, HTS | recombinant RBBP9 | inhibition, % at 7.94 µM | 0.2% of 220,000 active;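 active means inhibition above the campaign mean of all tested compounds plus 3 SD, cut at about 14% in these data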;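 further: plate controls were DMSO wells with RBBP9 for no effect and wells lacking RBBP9 protein for full effect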
Target sequence (O75884 whole entry, looked up): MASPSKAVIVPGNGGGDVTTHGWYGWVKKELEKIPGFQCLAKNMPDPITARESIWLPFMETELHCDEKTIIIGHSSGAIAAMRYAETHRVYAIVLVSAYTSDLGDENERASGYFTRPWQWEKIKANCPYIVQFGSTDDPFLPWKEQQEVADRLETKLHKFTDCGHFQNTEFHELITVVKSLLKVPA
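system = RBBP9 protein | input = RBBP9 at 2.5 µM in dispensed solution, before mixing | measured by = fluorescence polarization (mP), excitation 525 nm, emission 598 nm | incubation = enzyme-compound preincubation 30 min, then probe labeling 45 min, 25 °C | buffer or medium = Tris-NaCl-Pluronic buffer, pH 8.0 | compound = single dose 7.94 µM | also added = FP-Rh probe, 375 nM dispensing solution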
YIC FRET counter = YIC intramolecular FRET probe signal interference, dose response, counter-screen for RanGTP-importin-beta inhibitor project, biochemical, fluorescence FRET. Purified YIC probe, intramolecular FRET ratio YFP/CFP. IC50, µM. 40% of 1,000 active. shares compounds with RanGTP-Impb inh;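 active means fitted half-maximal inhibitory concentration no more than tenfold above the top dose tested; inconclusive means flat fit with 30 to 70% activity, or poor fit; inactive means half-maximal concentration beyond tenfold above the top dose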
* marks the source's active call; other numbers are inactive results; ? = inconclusive; . = not tested or not shown.

SMILES	Runt-CBFb FRET	Runt-SMMHC FRET	RanGTP-Impb inh	Hck Nef HTS	M18AAP inhibitor	RBBP9 inhibitor	YIC FRET counter
CCn1c(/C=C/c2c[nH]c3ccccc23)nc2ccccc2c1=O	-2.6	-0.5	11.8	9.5	-1.5	-3.7	.
COc1ccc(C(=O)c2sc3nc(-c4ccccc4)ccc3c2N)cc1	-77.8	-21.5	.	-8.6	6.9	-7.2	.
O=C(Cc1cc(=O)oc2cc(O)ccc12)N[C@@H](Cc1c[nH]c2ccccc12)C(=O)O	.	.	20.6*	.	9.5	.	>50
Cc1ccc(N2CC(=O)N(NC(=O)c3sc4nc(C)cc(C)c4c3N)CC2=O)cc1	5.8	7.5	20.0*	21.3	4.1	-10.1	>50
COC(=O)C1=CN(Cc2ccccc2)C=C(C(=O)OC)C1c1cc(F)ccc1F	.	.	23.8*	.	-7.6	.	20.9*
c1ccc2c(c1)nc(NCC1CCCO1)c1nnnn12 (stereo unspecified)	18.1	28.0	23.4*	-0.4	-0.6	-3.8	28.2*
CC1CC(C)CN(c2cc(=O)n(Cc3ccc(F)cc3)c(=O)[nH]2)C1 (stereo unspecified)	-0.3	-2.0	60.5*	0.4	2.0	-10.7	>50
C/C(=C\C(=O)c1ccccc1)Nc1ccc(O)cc1	8.7	5.8	-1.6	-1.8	-1.7	11.7	.
CSCC[C@H](NC(=O)N1C[C@H]2C[C@@H](C1)c1cccc(=O)n1C2)C(=O)Nc1ccc(NC(C)=O)cc1	.	.	1.8	.	-0.6	.	.
Cc1cc(-n2c(C)cc(C(=O)CSc3ncnc4ccccc34)c2C)no1	33.5	110.4*	0.1	5.3	4.0	1.7	.
Cc1noc(C)c1COc1ccc(C(=O)NNC(=O)c2ccccc2O)cc1	.	.	1.5	.	.	.	.
COc1cc(/C=c2\s/c(=C\C(=O)C(C)(C)C)[nH]c2=O)cc(OC)c1OC	-20.2	-62.7	-0.7	22.5	9.4	-2.5	.
COc1ccccc1CNC(=O)COC(=O)Cc1ccc(F)cc1	.	.	-0.1	.	.	.	.
Cc1cc(N2C(=O)C(O)=C(C(=O)c3cc4ccccc4o3)C2c2cccc(Cl)c2)no1 (stereo unspecified)	.	.	25.2*	.	13.8	.	7.37*
COc1cc(OC)cc(C(=O)Nc2sc3c(c2C(N)=O)CCC3)c1	.	.	18.5*	.	2.0	.	>26
Cc1ccc(Cn2c(=N)c(C(=O)NC3CCCC3)cc3c(=O)n4ccccc4nc32)cc1	.	.	-0.7	.	5.7	.	.
CC1Cc2cc(S(=O)(=O)NCc3ccccc3)ccc2N1C(=O)C1CC1 (stereo unspecified)	.	.	18.2*	.	-8.0	.	>50
O=c1cc(N2CCC3(CC2)OCCO3)[nH]c(=O)n1-c1ccc(Br)cc1	-0.3	2.0	16.8*	6.5	2.2	9.3	>50
N=C1/C(=C\c2ccc(-c3cc(Cl)cc(Cl)c3)o2)C(=O)N=C2SC=C(c3ccccc3)N12	-5.9	-27.0	3.9	4.6	-2.1	-2.8	.
Cc1ccc(Nc2nc(N)[nH]c(=O)c2N=O)cc1	2.4	40.9	28.9*	7.2	17.9	-1.0	18.9*
CC(Sc1ccccc1)C(=O)N1CCN(S(=O)(=O)c2ccccc2F)CC1 (stereo unspecified)	.	.	3.8	.	-5.8	.	.
CCCCNC(=O)Oc1ccc(C(=O)N2c3ccccc3NC(=O)C2C)cc1 (stereo unspecified)	.	.	2.4	.	0.3	.	.
O=[N+]([O-])c1ccc(S(=O)(=O)Nc2nnc(C3CCCCC3)s2)cc1	.	.	19.7*	.	-4.2	.	>50
Cc1nc2c(s1)sc1ccccc12	-0.5	2.9	0.6	0.7	6.0	-5.1	.
CCOC(=O)C1=C(C)NC2=C(C(=O)C(C(=O)OCC)C(c3ccc(OC)cc3)C2)C1c1ccccn1 (stereo unspecified)	39.0	74.7*	18.0*	10.8	-8.0	-0.3	27.5*
SMILES	Runt-CBFb FRET	Runt-SMMHC FRET	RanGTP-Impb inh	Hck Nef HTS	M18AAP inhibitor	RBBP9 inhibitor	YIC FRET counter
COc1ccc(C(=O)N/N=C(/C)c2cccc(NC(=O)c3ccncc3)c2)cc1OC	.	.	2.0	.	-3.6	.	.
C=CCn1c(SCCOc2ccc(OC)cc2)nnc1C(CO)NC(=O)c1ccc(OC)cc1 (stereo unspecified)	2.0	-4.6	19.2*	-10.7	-9.7	-10.9	>50
O=C(C1CC(=O)N(c2ccc(F)cc2)C1)N1CCCCCC1 (stereo unspecified)	.	.	-1.9	.	-2.5	.	.
Cc1c(CC(=O)N2CCN(C(=O)C3COc4ccccc4O3)CC2)c(=O)oc2c(C)c(O)ccc12 (stereo unspecified)	.	.	24.0*	.	7.2	.	14.2*
CC(=O)c1c(C)n(-c2ccccc2Br)c2ccc(O)cc12	.	.	2.2	.	-10.2	.	.
COc1ccc(Br)cc1/C=N/Nc1cccc(C(=O)O)c1	2.4	2.1	-1.5	-1.2	6.0	-9.0	.
CCOC(=O)c1c(NC(C)=O)sc2c1CCCNC2=O	2.0	-3.0	3.0	2.2	-1.3	-3.4	.
CSc1ccc(/C=N/n2c(Cc3ccc(Br)cc3)n[nH]c2=S)cc1	2.2	6.9	1.0	13.9	11.6	-10.3	.
CC(C)OC(=O)CC(=O)CSc1nc2c(cc1C#N)CCCC2	39.4	43.6	10.3	2.9	10.0	5.8	.
O=C(CN1C2CCCC1CC(NC(=O)c1ccco1)C2)Nc1ccccc1C(F)(F)F (stereo unspecified)	-8.3	2.5	16.9*	6.1	-1.5	-0.9	>50
O=C(CSC(=S)N1CCCCC1)Nc1ncc2c(n1)CCCC2=O	-1.3	-2.8	4.7	16.2	-8.5	1.0	.
CCOC(=O)C1=C(C)NC2=C(C(=O)C(C(=O)OCC)C(c3ccccc3OC)C2)C1c1ccccn1 (stereo unspecified)	20.8	83.2*	18.3*	33.7	-5.9	-10.7	23.2*
CCN(CC)CCN(C(=O)c1ccc(C(=O)c2ccccc2)cc1)c1nc2cc3c(cc2s1)OCO3	.	.	2.2	.	3.4	.	.

Screening results from PubChem.
